According to ChEMBL document CHEMBL4699648, “Discovery of Potent and Brain-Penetrant GPR52 Agonist that Suppresses Psychostimulant Behavior” (J Med Chem, 2020):
The source made the active and inactive calls. No cut-off for these calls is given here.

How the values were obtained:
hERG (KCNH2) = hERG (KCNH2) (Homo sapiens, UniProt Q12809); experiment: Binding affinity to human ERG assessed as inhibition of ligand binding at 10 uM relative to control
HEK293 = experiment: Effect on cAMP levels in HEK293 cells at 0.1 nM to 10000 nM incubated for 15 mins by Glosensor cAMP assay; assay type: functional, cell-based; settings: Homo sapiens, dose nM 0.1-10000, time […]
Summary of the method: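 HEK293 cells were transiently co-transfected with human GPR52 and the 22F Glosensor cAMP reporter. After 18 h they were seeded on poly-L-lysine, then equilibrated 2 h at room temperature in the dark in 1% Glosensor reagent/HBSS/20 mM HEPES. Cells were treated 15 min with a twelve-point series, and luminescence was read.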

[1] = AUC (0 to infinity) in Sprague-Dawley rat at 20 mg/kg, po mesured up to 24 hrs; assay type: ADME, organism-based; parameters: route oral, dose 20 mg/kg, time <=24; settings: in vivo
Summary of the method: (§1)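 Male Sprague-Dawley rats (200–250 g, n = 3/group), dosed IV 10 mg/kg or PO 20 mg/kg in 10% DMSO/90% HP-β-CD. Jugular blood into K2EDTA at 0.08 (IV only), 0.25, 0.5, 1, 2, 4, 8, 24 h; plasma by centrifugation at 4 °C, stored −20 °C. Non-compartmental analysis; Cmax read from profile, AUC by linear trapezoidal rule extrapolated to infinity; mean ± SEM.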

[2] = AUC (0 to infinity) in Sprague-Dawley rat at 10 mg/kg, iv mesured up to 24 hrs; assay type: ADME, organism-based; parameters: route intravenous, dose 10 mg/kg, time <=24; settings: in vivo; summary of the method: as §1
[3] = Cmax in Sprague-Dawley rat at 20 mg/kg, po mesured up to 24 hrs; assay type: ADME, organism-based; parameters: route oral, dose 20 mg/kg, time <=24; settings: in vivo; summary of the method: as §1
[4] = Cmax in Sprague-Dawley rat at 10 mg/kg, iv mesured up to 24 hrs; assay type: ADME, organism-based; parameters: route intravenous, dose 10 mg/kg, time <=24; settings: in vivo; summary of the method: as §1
[5] = Clearance in Sprague-Dawley rat at 10 mg/kg, iv mesured up to 24 hrs; assay type: ADME, organism-based; settings: in vivo; summary of the method: as §1
[6] = Volume of distribution at steady state in Sprague-Dawley rat at 20 mg/kg, po mesured up to 24 hrs; assay type: ADME, organism-based; settings: in vivo
[7] = Volume of distribution at steady state in Sprague-Dawley rat at 10 mg/kg, iv mesured up to 24 hrs; assay type: ADME, organism-based; settings: in vivo
Summary of the method: (§2)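 Male Sprague Dawley rats, 200–250 g, n = 3 per group, were dosed at 10 mg/kg IV or 20 mg/kg PO in 10% DMSO/90% HP-β-CD. Jugular plasma was sampled from 0.08 (IV) or 0.25 (PO) to 24 h. Non-compartmental analysis gave t1/2 = 0.693/λ, AUC by linear trapezoid extrapolated to infinity, Vss after IV, and absolute F. Mean ± SEM.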

[8] = Oral bioavailability in Sprague-Dawley rat at 20 mg/kg mesured up to 24 hrs; assay type: ADME, organism-based; settings: in vivo; summary of the method: as §2
[9] = Drug level in Sprague-Dawley rat brain at 10 mg/kg, iv after 1 hr; assay type: ADME, organism-based; settings: read-out: Drug uptake
Summary of the method: (§3)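 Male Sprague Dawley rats, 200–250 g, n = 3, were given a single 10 mg/kg IV dose in 10% DMSO/90% HP-β-CD vehicle. Brain and jugular-vein plasma (K₂EDTA, centrifuged at 4 °C) were collected 0.25 and 1 h post-dose and stored at −20 °C. Drug concentration was measured in each and the brain/plasma ratio derived. Values are mean ± SEM of biological triplicates.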

[10] = Drug level in Sprague-Dawley rat plasma at 10 mg/kg, iv after 1 hr; assay type: ADME, organism-based; summary of the method: as §3
[11] = Ratio of drug level in brain to plasma of Sprague-Dawley rat at 10 mg/kg, iv after 1 hr; assay type: ADME, organism-based; summary of the method: as §3
Mus musculus [12] = experiment: Antipsychotic-like activity in C57/BL6 mouse assessed as reduction in amphetamine-evoked hyperactivity by measuring horizontal activity at 0.3 to 10 mg/kg, ip dosed 30 mins before amphetamine challenge and measured for 90 mins; assay type: functional, organism-based; settings: dose mg/kg 0.3-10, time […]
Summary of the method: (§4)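 Naïve male C57/BL6 mice (24–31 g, ~60 days), handled and habituated to activity monitors beforehand; n = 12/dose (11 at 1 mg/kg after outlier exclusion). Vehicle or 0.3, 1, 3, 10 mg/kg IP, then automated horizontal activity monitored 30 min; amphetamine 3 mg/kg IP followed, with monitoring for 90 min. One-way ANOVA with Dunnett's comparisons vs vehicle; mean ± SEM; blinded dosing.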

Mus musculus [13] = experiment: Antipsychotic-like activity in C57/BL6 mouse assessed as reduction in horizontal activity at 3 to 10 mg/kg, ip measured after 30 mins; assay type: functional, organism-based; settings: dose mg/kg 3-10, time 30.0 min; summary of the method: as §4
[14] = target: 5-hydroxytryptamine receptor 2C (Homo sapiens) (UniProt P28335); experiment: Binding affinity to 5-HT2C (unknown origin) assessed as inhibition of ligand binding at 10 uM relative to control
Homo sapiens = species on record: Homo sapiens; experiment: Binding affinity to GABAA receptor (unknown origin) assessed as inhibition of ligand binding at 10 uM relative to control
[15] = target: 5-hydroxytryptamine receptor 1A (Homo sapiens, UniProt P08908); experiment: Binding affinity to 5-HT1A (unknown origin) assessed as inhibition of ligand binding
[16] = target: 5-hydroxytryptamine receptor 1B (Homo sapiens, UniProt P28222); experiment: Binding affinity to 5-HT1B (unknown origin) assessed as inhibition of ligand binding
[17] = target: 5-hydroxytryptamine receptor 1D (Homo sapiens, UniProt P28221); experiment: Binding affinity to 5-HT1D (unknown origin) assessed as inhibition of ligand binding
[18] = target: 5-hydroxytryptamine receptor 1E (Homo sapiens, UniProt P28566); experiment: Binding affinity to 5-HT1E (unknown origin) assessed as inhibition of ligand binding
[19] = target: 5-hydroxytryptamine receptor 2A (Homo sapiens, UniProt P28223); experiment: Binding affinity to 5-HT2A (unknown origin) assessed as inhibition of ligand binding
[20] = target: 5-hydroxytryptamine receptor 2B (Homo sapiens, UniProt P41595); experiment: Binding affinity to 5-HT2B (unknown origin) assessed as inhibition of ligand binding
[21] = target: 5-hydroxytryptamine receptor 3A (Homo sapiens, UniProt P46098); experiment: Binding affinity to 5-HT3 (unknown origin) assessed as inhibition of ligand binding
[22] = target: 5-hydroxytryptamine receptor 5A (Homo sapiens, UniProt P47898); experiment: Binding affinity to 5-HT5A (unknown origin) assessed as inhibition of ligand binding
[23] = target: 5-hydroxytryptamine receptor 6 (Homo sapiens, UniProt P50406); experiment: Binding affinity to 5-HT6 (unknown origin) assessed as inhibition of ligand binding
[24] = target: 5-hydroxytryptamine receptor 7 (Homo sapiens, UniProt P34969); experiment: Binding affinity to 5-HT7A (unknown origin) assessed as inhibition of ligand binding
[25] = target: Alpha-1A adrenergic receptor (Homo sapiens, UniProt P35348); experiment: Binding affinity to alpha1A receptor (unknown origin) assessed as inhibition of ligand binding
[26] = target: Alpha-1B adrenergic receptor (Homo sapiens, UniProt P35368); experiment: Binding affinity to alpha1B receptor (unknown origin) assessed as inhibition of ligand binding
Alpha-1B adrenergic receptor, sequence (P35368 whole entry): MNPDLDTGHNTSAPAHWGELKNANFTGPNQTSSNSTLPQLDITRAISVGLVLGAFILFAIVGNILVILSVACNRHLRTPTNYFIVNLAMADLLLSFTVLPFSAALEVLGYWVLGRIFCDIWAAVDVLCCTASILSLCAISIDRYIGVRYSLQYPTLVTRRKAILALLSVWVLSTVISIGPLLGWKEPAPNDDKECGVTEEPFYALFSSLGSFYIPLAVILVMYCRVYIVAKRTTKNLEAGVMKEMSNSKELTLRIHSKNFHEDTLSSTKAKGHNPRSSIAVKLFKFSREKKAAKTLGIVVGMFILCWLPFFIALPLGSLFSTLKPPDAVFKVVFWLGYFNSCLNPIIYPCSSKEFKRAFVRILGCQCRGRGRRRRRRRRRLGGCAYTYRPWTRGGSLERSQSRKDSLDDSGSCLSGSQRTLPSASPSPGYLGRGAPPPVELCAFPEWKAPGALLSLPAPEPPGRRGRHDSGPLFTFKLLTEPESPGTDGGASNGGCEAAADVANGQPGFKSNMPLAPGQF

[27] = target: Alpha-2A adrenergic receptor (Homo sapiens, UniProt P08913); experiment: Binding affinity to alpha2A receptor (unknown origin) assessed as inhibition of ligand binding
[28] = target: Beta-1 adrenergic receptor (Homo sapiens, UniProt P08588); experiment: Binding affinity to beta1 adrenergic receptor (unknown origin) assessed as inhibition of ligand binding
Beta-1 adrenergic receptor, sequence (P08588 whole entry): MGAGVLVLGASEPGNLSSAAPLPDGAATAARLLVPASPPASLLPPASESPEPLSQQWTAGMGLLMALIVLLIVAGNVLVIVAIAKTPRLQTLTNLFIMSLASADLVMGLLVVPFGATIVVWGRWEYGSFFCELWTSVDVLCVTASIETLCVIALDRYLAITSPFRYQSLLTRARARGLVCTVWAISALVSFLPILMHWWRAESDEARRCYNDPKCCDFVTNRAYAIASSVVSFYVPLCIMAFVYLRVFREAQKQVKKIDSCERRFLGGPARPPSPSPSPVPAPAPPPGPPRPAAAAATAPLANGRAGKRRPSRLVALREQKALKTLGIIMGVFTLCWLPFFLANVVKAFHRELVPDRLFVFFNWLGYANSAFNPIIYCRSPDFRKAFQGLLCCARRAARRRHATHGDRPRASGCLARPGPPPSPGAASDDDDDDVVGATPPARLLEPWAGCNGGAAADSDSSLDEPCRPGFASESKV

[29] = target: Beta-2 adrenergic receptor (Homo sapiens, UniProt P07550); experiment: Binding affinity to beta2 adrenergic receptor (unknown origin) assessed as inhibition of ligand binding
Beta-2 adrenergic receptor, sequence (P07550 whole entry): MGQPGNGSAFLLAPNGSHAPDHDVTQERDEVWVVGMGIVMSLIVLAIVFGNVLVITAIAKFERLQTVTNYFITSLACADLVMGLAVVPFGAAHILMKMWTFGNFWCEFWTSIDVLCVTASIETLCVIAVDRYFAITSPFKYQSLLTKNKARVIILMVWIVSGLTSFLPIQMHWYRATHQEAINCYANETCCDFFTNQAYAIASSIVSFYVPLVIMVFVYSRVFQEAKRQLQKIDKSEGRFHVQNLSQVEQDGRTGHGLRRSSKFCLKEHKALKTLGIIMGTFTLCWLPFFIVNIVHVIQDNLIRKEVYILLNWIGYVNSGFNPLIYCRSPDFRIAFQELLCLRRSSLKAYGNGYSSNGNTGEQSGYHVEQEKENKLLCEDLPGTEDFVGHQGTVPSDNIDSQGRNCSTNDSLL

D(1A) dopamine receptor = D(1A) dopamine receptor (Homo sapiens, UniProt P21728); experiment: Binding affinity to DRD1 (unknown origin) assessed as inhibition of ligand binding
D(2) dopamine receptor = D(2) dopamine receptor (Homo sapiens, UniProt P14416); experiment: Binding affinity to DRD2 (unknown origin) assessed as inhibition of ligand binding
D(3) dopamine receptor = D(3) dopamine receptor (Homo sapiens, UniProt P35462); experiment: Binding affinity to DRD3 (unknown origin) assessed as inhibition of ligand binding
D(4) dopamine receptor = D(4) dopamine receptor (Homo sapiens, UniProt P21917); experiment: Binding affinity to DRD4 (unknown origin) assessed as inhibition of ligand binding
D(4) dopamine receptor, sequence (P21917 whole entry): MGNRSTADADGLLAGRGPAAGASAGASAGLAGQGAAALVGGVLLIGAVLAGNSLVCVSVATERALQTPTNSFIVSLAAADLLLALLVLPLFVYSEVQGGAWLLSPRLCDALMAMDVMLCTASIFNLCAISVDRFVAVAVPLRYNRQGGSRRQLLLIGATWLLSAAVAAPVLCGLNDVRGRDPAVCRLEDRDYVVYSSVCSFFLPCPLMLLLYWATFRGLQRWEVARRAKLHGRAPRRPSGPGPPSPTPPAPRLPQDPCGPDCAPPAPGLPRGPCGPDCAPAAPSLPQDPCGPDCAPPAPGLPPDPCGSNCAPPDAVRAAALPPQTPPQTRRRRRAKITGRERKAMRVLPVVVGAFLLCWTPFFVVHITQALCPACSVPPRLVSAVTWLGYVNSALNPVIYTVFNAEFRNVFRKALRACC

D(1B) dopamine receptor = D(1B) dopamine receptor (Homo sapiens, UniProt P21918); experiment: Binding affinity to DRD5 (unknown origin) assessed as inhibition of ligand binding
D(1B) dopamine receptor, sequence (P21918 whole entry): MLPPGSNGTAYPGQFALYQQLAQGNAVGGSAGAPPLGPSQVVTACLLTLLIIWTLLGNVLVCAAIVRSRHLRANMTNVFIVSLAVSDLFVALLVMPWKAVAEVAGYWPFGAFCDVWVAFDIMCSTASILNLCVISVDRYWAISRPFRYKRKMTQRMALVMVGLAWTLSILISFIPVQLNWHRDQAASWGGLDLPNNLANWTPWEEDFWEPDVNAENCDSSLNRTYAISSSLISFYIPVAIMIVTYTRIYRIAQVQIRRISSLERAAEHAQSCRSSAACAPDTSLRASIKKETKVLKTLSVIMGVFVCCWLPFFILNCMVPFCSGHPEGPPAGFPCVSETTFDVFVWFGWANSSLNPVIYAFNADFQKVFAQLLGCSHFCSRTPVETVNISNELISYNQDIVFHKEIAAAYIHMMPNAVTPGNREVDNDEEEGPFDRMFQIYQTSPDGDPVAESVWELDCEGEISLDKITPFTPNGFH

[30] = target: Sodium-dependent dopamine transporter (Homo sapiens, UniProt Q01959); experiment: Binding affinity to DAT (unknown origin) assessed as inhibition of ligand binding
Sodium-dependent dopamine transporter, sequence (Q01959 whole entry): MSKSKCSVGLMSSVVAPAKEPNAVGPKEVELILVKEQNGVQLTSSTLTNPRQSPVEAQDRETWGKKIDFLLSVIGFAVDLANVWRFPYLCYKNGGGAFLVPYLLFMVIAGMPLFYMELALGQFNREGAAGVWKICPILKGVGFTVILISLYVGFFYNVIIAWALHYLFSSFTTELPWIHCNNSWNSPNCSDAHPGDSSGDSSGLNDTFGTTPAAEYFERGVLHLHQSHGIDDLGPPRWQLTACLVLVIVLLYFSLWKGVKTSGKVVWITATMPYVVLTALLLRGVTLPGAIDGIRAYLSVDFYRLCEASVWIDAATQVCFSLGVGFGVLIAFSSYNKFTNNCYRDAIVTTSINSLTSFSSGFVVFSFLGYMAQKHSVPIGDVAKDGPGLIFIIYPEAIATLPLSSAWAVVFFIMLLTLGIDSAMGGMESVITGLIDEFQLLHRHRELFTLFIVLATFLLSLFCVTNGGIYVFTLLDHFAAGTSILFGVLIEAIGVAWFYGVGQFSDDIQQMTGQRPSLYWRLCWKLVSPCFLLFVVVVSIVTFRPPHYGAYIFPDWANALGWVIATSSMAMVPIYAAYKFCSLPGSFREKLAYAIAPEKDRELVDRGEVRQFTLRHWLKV

[31] = Binding affinity to GABAA receptor (unknown origin) assessed as inhibition of ligand binding; parameters: species or system Homo sapiens
Histamine H1 receptor = Histamine H1 receptor (Homo sapiens, UniProt P35367); experiment: Binding affinity to HRH1 (unknown origin) assessed as inhibition of ligand binding
Histamine H1 receptor, sequence (P35367 whole entry): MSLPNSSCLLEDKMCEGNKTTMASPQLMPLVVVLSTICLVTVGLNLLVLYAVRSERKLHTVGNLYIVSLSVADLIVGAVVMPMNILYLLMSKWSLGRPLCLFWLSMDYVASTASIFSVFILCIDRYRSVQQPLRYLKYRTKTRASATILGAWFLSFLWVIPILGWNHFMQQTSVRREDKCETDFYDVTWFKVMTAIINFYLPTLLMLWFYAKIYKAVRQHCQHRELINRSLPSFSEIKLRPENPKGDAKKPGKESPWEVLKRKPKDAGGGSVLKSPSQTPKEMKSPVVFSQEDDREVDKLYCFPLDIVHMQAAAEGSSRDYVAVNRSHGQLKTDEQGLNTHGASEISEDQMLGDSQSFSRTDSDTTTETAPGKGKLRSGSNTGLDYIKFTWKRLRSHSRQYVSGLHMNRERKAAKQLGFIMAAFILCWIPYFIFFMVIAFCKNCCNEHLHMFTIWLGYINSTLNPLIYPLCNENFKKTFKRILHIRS

Histamine H2 receptor = Histamine H2 receptor (Homo sapiens, UniProt P25021); experiment: Binding affinity to HRH2 (unknown origin) assessed as inhibition of ligand binding
[32] = target: Kappa-type opioid receptor (Homo sapiens, UniProt P41145); experiment: Binding affinity to KOR (unknown origin) assessed as inhibition of ligand binding
[33] = target: Muscarinic acetylcholine receptor M1 (Homo sapiens, UniProt P11229); experiment: Binding affinity to M1 receptor (unknown origin) assessed as inhibition of ligand binding
Muscarinic acetylcholine receptor M1, sequence (P11229 whole entry): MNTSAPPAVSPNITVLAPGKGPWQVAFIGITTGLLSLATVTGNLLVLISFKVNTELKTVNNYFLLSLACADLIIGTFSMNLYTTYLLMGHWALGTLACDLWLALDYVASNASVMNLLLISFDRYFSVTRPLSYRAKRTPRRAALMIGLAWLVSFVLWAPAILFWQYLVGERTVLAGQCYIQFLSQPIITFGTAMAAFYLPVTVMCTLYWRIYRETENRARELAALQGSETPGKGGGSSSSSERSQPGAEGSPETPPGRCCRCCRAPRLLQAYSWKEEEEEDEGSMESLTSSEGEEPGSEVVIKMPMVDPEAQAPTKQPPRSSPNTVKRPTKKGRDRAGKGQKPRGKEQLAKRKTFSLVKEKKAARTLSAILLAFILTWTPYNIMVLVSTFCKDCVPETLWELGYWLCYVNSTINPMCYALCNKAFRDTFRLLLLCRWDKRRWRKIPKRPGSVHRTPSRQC

[34] = target: Muscarinic acetylcholine receptor M2 (Homo sapiens, UniProt P08172); experiment: Binding affinity to M2 receptor (unknown origin) assessed as inhibition of ligand binding
Muscarinic acetylcholine receptor M2, sequence (P08172 whole entry): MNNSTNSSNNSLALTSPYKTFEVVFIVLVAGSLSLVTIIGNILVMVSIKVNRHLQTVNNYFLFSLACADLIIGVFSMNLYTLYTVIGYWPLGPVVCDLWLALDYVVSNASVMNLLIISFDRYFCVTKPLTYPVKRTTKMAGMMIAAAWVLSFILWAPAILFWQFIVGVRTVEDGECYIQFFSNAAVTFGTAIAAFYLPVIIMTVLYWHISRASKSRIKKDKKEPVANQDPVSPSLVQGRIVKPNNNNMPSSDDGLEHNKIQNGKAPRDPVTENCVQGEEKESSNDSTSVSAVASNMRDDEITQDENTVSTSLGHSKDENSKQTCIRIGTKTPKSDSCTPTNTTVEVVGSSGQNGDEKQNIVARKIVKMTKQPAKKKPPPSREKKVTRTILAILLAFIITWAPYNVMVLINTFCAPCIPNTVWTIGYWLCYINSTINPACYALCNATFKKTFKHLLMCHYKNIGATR

[35] = target: Muscarinic acetylcholine receptor M3 (Homo sapiens, UniProt P20309); experiment: Binding affinity to M3 receptor (unknown origin) assessed as inhibition of ligand binding
[36] = target: Muscarinic acetylcholine receptor M4 (Homo sapiens, UniProt P08173); experiment: Binding affinity to M4 receptor (unknown origin) assessed as inhibition of ligand binding
[37] = target: Muscarinic acetylcholine receptor M5 (Homo sapiens, UniProt P08912); experiment: Binding affinity to M5 receptor (unknown origin) assessed as inhibition of ligand binding
Mu-type opioid receptor = Mu-type opioid receptor (Homo sapiens, UniProt P35372); experiment: Binding affinity to MOR (unknown origin) assessed as inhibition of ligand binding
Mu-type opioid receptor, sequence (P35372 whole entry): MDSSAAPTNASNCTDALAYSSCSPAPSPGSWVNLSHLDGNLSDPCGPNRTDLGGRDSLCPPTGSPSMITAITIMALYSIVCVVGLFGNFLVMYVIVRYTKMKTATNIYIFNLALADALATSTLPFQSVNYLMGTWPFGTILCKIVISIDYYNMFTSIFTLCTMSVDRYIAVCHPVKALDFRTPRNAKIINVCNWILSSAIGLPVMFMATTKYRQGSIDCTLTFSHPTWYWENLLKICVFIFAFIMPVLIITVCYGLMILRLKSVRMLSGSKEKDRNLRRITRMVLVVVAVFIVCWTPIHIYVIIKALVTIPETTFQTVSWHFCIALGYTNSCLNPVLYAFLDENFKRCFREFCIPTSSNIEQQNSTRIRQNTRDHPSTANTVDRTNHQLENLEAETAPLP

[38] = target: Voltage-gated inwardly rectifying potassium channel KCNH2 (Homo sapiens, UniProt Q12809); experiment: Binding affinity to human ERG assessed as inhibition of ligand binding

O=C(NCCO)c1cccc2c1CCN2c1cc(Cc2cc(F)cc(C(F)(F)F)c2)ncn1
inhibition at 10 µM (hERG (KCNH2)): 11%
Activity (HEK293): inactive
AUC [1]: 13749 ng·h/mL
AUC [2]: 9030 ng·h/mL
Cmax [3]: 3407 ng/mL
Cmax [4]: 6726 ng/mL
CL [5]: 1.1 L/h/kg
Vdss [6]: 5.5 L/kg
Vdss [7]: 1.5 L/kg
bioavailability [8]: 76%
concentration at 1 h [9]: 1010 ng/g
concentration at 1 h [10]: 2590 ng/g
BPR [11]: 0.39
Activity (Mus musculus [12]): Dose-dependent effect
Activity (Mus musculus [13]): Active
inhibition [14]: 52.6%
inhibition (Homo sapiens): 5.98%
Ki [15]: Not Active
Ki [16]: Not Active
Ki [17]: Not Active
Ki [18]: Not Active
Ki [19]: Not Active
Ki [20]: Not Active
Ki [21]: Not Active
Ki [22]: Not Active
Ki [23]: Not Active
Ki [24]: Not Active
Ki [25]: Not Active
Ki [26]: Not Active
Ki [27]: Not Active
Ki [28]: Not Active
Ki [29]: Not Active
Ki (D(1A) dopamine receptor): Not Active
Ki (D(2) dopamine receptor): Not Active
Ki (D(3) dopamine receptor): Not Active
Ki (D(4) dopamine receptor): Not Active
Ki (D(1B) dopamine receptor): Not Active
Ki [30]: Not Active
Ki [31]: Not Active
Ki (Histamine H1 receptor): Not Active
Ki (Histamine H2 receptor): Not Active
Ki [32]: Not Active
Ki [33]: Not Active
Ki [34]: Not Active
Ki [35]: Not Active
Ki [36]: Not Active
Ki [37]: Not Active
Ki (Mu-type opioid receptor): Not Active
Ki [38]: Not Active
